Assay results as given in ChEMBL document CHEMBL1131626 (J Med Chem, 1998).
Each block holds one compound with its values, some of them ahead of it.

Legend:
Glucocorticoid receptor = biological target: T1, Glucocorticoid receptor (Homo sapiens, UniProt P04150); test: Binding affinity for baculovirus-expressed human glucocorticoid receptor
T1 sequence (P04150 whole entry): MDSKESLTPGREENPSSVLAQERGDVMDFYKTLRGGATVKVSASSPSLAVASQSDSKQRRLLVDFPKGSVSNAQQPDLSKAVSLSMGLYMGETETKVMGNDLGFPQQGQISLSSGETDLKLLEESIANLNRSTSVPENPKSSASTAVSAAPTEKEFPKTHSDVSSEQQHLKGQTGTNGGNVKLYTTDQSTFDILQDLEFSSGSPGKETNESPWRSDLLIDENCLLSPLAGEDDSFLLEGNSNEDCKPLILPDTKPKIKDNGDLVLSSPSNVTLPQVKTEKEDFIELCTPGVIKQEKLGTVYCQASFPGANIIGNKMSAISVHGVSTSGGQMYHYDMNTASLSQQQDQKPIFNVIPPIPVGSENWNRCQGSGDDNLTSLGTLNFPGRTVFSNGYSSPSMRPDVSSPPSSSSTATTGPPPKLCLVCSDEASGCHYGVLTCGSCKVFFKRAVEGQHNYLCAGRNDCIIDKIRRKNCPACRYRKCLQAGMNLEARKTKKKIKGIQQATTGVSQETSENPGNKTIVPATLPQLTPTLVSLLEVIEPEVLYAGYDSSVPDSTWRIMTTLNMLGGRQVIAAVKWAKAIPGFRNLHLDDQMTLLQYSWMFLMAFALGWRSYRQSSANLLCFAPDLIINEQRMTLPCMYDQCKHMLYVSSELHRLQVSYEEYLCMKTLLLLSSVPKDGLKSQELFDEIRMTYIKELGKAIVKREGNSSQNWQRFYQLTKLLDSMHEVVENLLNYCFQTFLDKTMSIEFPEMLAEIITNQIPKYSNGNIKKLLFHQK

Progesterone receptor [1] = biological target: T2, Progesterone receptor (Homo sapiens, UniProt P06401); test: Effective concentration for half-maximal activation of human progesterone receptor expressed in CV-1 cells; format: cell-based
T2 sequence (P06401 whole entry): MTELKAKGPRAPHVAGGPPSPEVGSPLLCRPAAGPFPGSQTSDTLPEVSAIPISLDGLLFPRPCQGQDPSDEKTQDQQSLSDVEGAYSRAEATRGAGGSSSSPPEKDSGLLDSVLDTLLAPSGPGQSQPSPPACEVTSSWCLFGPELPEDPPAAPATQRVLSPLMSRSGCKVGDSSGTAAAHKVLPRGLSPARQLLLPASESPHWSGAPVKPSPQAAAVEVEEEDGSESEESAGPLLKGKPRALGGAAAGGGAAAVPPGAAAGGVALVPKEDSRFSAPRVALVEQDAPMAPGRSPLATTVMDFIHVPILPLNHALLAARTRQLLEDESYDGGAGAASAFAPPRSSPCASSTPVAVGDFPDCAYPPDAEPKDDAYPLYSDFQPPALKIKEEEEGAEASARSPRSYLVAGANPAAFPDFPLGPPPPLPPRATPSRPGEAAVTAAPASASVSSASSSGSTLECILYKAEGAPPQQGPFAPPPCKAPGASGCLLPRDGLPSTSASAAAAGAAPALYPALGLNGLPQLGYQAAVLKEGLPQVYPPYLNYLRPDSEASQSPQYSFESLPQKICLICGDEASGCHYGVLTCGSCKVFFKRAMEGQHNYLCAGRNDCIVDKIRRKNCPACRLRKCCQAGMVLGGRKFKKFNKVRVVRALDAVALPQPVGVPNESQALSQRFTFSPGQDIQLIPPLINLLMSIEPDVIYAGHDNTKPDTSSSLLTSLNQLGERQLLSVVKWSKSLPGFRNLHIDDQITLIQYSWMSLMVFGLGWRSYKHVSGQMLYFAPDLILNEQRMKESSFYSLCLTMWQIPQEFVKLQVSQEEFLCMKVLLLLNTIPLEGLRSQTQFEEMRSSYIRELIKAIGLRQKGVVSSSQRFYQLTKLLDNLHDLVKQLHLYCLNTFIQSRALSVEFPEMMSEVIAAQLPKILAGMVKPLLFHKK

Progesterone receptor [2] = biological target: T2, Progesterone receptor; test: Binding affinity for baculovirus-expressed human progesterone receptor isoform A
[3] = biological target: T3, Progesterone receptor (Homo sapiens) (UniProt P06401); test: Efficacy for progesterone receptor relative to progesterone
T3 sequence (whole entry): T2 sequence (P06401 whole entry)

[4] = biological target: T4, Progesterone receptor (Rattus norvegicus) (UniProt Q63449); test: Fold induction as increase in BrdU labeling index over estrone treatment alone in lobular-aveolar rat mammary buds by progestin treatment at 3 mg/kg; format: functional, organism-based; parameters: dose 3 mg/kg
T4 sequence (whole entry): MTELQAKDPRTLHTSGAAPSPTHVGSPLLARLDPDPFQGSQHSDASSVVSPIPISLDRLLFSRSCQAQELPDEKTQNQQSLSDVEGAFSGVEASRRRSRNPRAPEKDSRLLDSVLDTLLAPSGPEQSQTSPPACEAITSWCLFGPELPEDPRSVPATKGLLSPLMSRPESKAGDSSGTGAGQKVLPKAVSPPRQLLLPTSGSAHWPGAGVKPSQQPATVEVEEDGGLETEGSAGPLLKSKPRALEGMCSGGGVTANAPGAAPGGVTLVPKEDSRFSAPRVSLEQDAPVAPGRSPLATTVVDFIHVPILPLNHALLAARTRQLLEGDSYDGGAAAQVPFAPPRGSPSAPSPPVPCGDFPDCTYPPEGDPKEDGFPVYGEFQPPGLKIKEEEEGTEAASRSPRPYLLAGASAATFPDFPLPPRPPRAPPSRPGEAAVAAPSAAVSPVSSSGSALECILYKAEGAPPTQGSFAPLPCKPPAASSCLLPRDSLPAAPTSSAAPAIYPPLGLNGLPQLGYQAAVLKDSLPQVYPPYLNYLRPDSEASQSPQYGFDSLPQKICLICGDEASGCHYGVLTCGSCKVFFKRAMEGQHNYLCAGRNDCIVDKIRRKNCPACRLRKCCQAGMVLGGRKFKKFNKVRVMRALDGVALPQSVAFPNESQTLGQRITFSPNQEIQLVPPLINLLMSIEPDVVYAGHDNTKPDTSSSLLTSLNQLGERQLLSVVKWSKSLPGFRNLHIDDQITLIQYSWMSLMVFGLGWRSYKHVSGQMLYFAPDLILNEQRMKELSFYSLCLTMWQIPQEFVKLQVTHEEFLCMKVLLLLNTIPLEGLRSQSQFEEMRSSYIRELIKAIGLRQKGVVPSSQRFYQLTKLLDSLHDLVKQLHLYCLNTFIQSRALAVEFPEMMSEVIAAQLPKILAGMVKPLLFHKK
In short: (§1)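 Ovariectomized Sprague-Dawley rats, 4-5 weeks old, groups of 4-5, given estrone 10 µg sc plus oral compound in corn oil (0.5 mL) for 3 days. On day 4, BrdU 200 mg/kg ip; mammary glands taken 3 h later. Frozen sections stained with anti-BrdU/FITC. Labeling index = labeled/lobular area, averaged over 12 fields per gland, as fold over estrone alone.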

[5] = biological target: T4, Progesterone receptor (Rattus norvegicus); test: Fold induction as increase in BrdU labeling index over estrone treatment alone in lobular-aveolar rat mammary buds by progestin treatment; format: functional
In short: as §1

[6] = biological target: T5, Progesterone receptor (Mus musculus) (UniProt Q00175); test: Effect on pregnancy in mice as number pregnant/mated at 1 mg/mouse dose with simultaneous 0.5 mg RU-486 dose; out of 10; format: functional
T5 sequence (whole entry): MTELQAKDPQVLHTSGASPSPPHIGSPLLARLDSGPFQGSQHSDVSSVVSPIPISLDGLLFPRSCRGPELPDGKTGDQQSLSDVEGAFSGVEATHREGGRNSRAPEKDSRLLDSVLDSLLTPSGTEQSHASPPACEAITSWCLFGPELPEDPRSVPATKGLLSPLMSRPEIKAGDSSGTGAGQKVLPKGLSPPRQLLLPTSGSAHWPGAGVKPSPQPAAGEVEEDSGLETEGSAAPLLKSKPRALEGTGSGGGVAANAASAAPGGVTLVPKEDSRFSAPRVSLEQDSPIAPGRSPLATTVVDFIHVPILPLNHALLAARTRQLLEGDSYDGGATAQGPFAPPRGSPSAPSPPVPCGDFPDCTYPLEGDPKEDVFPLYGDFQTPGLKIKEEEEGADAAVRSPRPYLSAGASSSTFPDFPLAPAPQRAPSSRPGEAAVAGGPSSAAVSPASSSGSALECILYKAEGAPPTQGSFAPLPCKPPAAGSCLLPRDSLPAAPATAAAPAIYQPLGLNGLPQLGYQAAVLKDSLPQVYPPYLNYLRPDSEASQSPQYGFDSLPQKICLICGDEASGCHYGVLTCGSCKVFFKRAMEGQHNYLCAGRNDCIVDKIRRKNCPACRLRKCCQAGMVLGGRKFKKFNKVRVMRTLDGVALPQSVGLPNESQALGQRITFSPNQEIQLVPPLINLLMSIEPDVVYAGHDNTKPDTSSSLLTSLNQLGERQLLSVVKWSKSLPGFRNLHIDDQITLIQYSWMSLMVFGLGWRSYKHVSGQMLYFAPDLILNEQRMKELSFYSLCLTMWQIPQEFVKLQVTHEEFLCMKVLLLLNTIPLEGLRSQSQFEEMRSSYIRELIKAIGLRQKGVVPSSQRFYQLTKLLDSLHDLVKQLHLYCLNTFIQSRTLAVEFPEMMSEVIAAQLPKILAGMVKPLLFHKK
In short: (§2)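 Mature virgin ICR mice, 10-12 weeks old, mated overnight; vaginal plug marks day 1. Oral RU486 0.5 mg (~15 mg/kg), alone or with test compound (mg/mouse), on days 2-4. Compounds in ethanol diluted with corn oil, 0.1 mL. Oil controls. Necropsy on day 8 to count corpora lutea and implantation sites and to score pregnancy. Student t-test.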

[7] = biological target: T5, Progesterone receptor (Mus musculus); test: Effect on pregnancy in mice as number pregnant/mated at 3 mg/mouse dose with simultaneous 0.5 mg RU-486 dose; out of 10; format: functional
In short: as §2

[8] = biological target: T5, Progesterone receptor (Mus musculus); test: Effect on pregnancy in mice as corpora lutea at 3 mg/mouse dose with simultaneous 0.5 mg RU-486 dose; format: functional, organism-based
In short: as §2

[9] = biological target: T5, Progesterone receptor (Mus musculus); test: Effect on pregnancy in mice as implantation at 1 mg/mouse dose with simultaneous 0.5 mg RU-486 dose; format: functional
In short: as §2

[10] = biological target: T5, Progesterone receptor (Mus musculus); test: Effect on pregnancy in mice as percent pregnant at 1 mg/mouse dose with simultaneous 0.5 mg RU-486 dose; format: functional
In short: as §2

[11] = biological target: T5, Progesterone receptor (Mus musculus); test: Effect on pregnancy in mice as percent pregnant at 3 mg/mouse dose with simultaneous 0.5 mg RU-486 dose; format: functional
In short: as §2

[12] = biological target: T5, Progesterone receptor (Mus musculus); test: Effect on pregnancy in mice as corpora lutea at 1 mg/mouse dose with simultaneous 0.5 mg RU-486 dose; format: functional, organism-based
In short: as §2

[13] = biological target: T5, Progesterone receptor (Mus musculus); test: Effect on pregnancy in mice as implantation at 3 mg/mouse dose with simultaneous 0.5 mg RU-486 dose; format: functional
In short: as §2

Ki (Glucocorticoid receptor): 210 nM
Structure (SMILES): CC1=CC(C)(C)Nc2ccc3c(c21)C(c1ccc(Cl)c(C)c1)Oc1ccc(F)cc1-3 (racemic) [listing 1 of 2 here]

EC50 (Progesterone receptor [1]): 2.4 nM
Ki (Progesterone receptor [2]): 0.4 nM
Structure (SMILES): CC1=CC(C)(C)Nc2ccc3c(c21)C(c1ccc(Cl)c(C)c1)Oc1ccc(F)cc1-3 (single isomer, unassigned; (-)) [listing 1 of 2 here]

Ki (Glucocorticoid receptor): 14 nM
Efficacy [3]: 73
Structure (SMILES): CC1=CC(C)(C)Nc2ccc3c(c21)C(c1ccc(Cl)c(C)c1)Oc1ccc(Cl)cc1-3 (racemic)

Fold induction [4]: 24
Fold induction [5]: 1
Structure (SMILES): C[C@]12CC[C@@H]3c4ccc(O)cc4CC[C@H]3[C@@H]1CCC2=O

EC50 (Progesterone receptor [1]): 135 nM
Ki (Progesterone receptor [2]): 30 nM
Structure (SMILES): CC1=CC(C)(C)Nc2ccc3c(c21)C(c1cccc(Cl)c1)Oc1ccc(F)cc1-3 (single isomer, unassigned; (+)) [listing 1 of 2 here]

EC50 (Progesterone receptor [1]): 147 nM
Ki (Progesterone receptor [2]): 60 nM
Structure (SMILES): CC1=CC(C)(C)Nc2ccc3c(c21)C(c1ccc(Cl)c(C)c1)Oc1ccc(F)cc1-3 (stereo in doubt) [listing 1 of 2 here]

Fold induction [4]: 2.5
Efficacy [3]: 99
Structure (SMILES): CC1=CC(C)(C)Nc2ccc3c(c21)C(c1ccc(Cl)c(C)c1)Oc1ccc(F)cc1-3 (single isomer, unassigned; (-)) [listing 2 of 2 here]

No. pregnant/mated [6]: 3
No. pregnant/mated [7]: 5
Corpora lutea [8]: 13.8
Implants [9]: 2.2
Pregnant [10]: 30%
Pregnant [11]: 50%
Corpora lutea [12]: 13
Implants [13]: 6.6
Structure (SMILES): CC#C[C@]1(O)CC[C@H]2[C@@H]3CCC4=CC(=O)CCC4=C3[C@@H](c3ccc(N(C)C)cc3)C[C@@]21C.CC1=CC(C)(C)Nc2ccc3c(c21)C(c1ccc(Cl)c(C)c1)Oc1ccc(F)cc1-3

Efficacy [3]: 83
Structure (SMILES): CC1=CC(C)(C)Nc2ccc3c(c21)C(c1cccc(Cl)c1)Oc1ccc(F)cc1-3 (single isomer, unassigned; (+)) [listing 2 of 2 here]

Ki (Glucocorticoid receptor): 133 nM
Structure (SMILES): CC1=CC(C)(C)Nc2ccc3c(c21)C(c1cccc(Cl)c1)Oc1ccc(F)cc1-3 (racemic) [listing 1 of 2 here]

Fold induction [4]: 3.6
Efficacy [3]: 125
Structure (SMILES): CC1=CC(C)(C)Nc2ccc3c(c21)C(c1cccc(Cl)c1)Oc1ccc(F)cc1-3 (single isomer, unassigned; (-)) [listing 1 of 2 here]

Ki (Glucocorticoid receptor): 6.3 nM
Efficacy [3]: 95
Structure (SMILES): CC1=CC(C)(C)Nc2ccc3c(c21)C(c1cccc(Cl)c1)Oc1ccc(Cl)cc1-3 (racemic)

EC50 (Progesterone receptor [1]): 1.3 nM
Ki (Progesterone receptor [2]): 0.1 nM
Structure (SMILES): CC1=CC(C)(C)Nc2ccc3c(c21)C(c1cccc(Cl)c1)Oc1ccc(F)cc1-3 (single isomer, unassigned; (-)) [listing 2 of 2 here]

Efficacy [3]: 117
Structure (SMILES): CC1=CC(C)(C)Nc2ccc3c(c21)C(c1cccc(Cl)c1)Oc1ccc(F)cc1-3 (racemic) [listing 2 of 2 here]

Efficacy [3]: 97
Structure (SMILES): CC1=CC(C)(C)Nc2ccc3c(c21)C(c1ccc(Cl)c(C)c1)Oc1ccc(F)cc1-3 (racemic) [listing 2 of 2 here]

Efficacy [3]: 43
Structure (SMILES): CC1=CC(C)(C)Nc2ccc3c(c21)C(c1ccc(Cl)c(C)c1)Oc1ccc(F)cc1-3 (stereo in doubt) [listing 2 of 2 here]
